From ChEMBL document CHEMBL4732104, “Discovery of bardoxolone derivatives as novel orally active necroptosis inhibitors” (Eur J Med Chem, 2021)
The source made the active and inactive calls.

Tests used:
HT-29 [1] = assay: Protection against TNFalpha/SM-164 (TS)-induced apoptosis in human HT-29 cells assessed as increase in cell viability at 0.5 to 10 uM measured after 20 hrs by celltiter-glo luminescent cell viability assay; format: functional, cell-based; conditions: dose 0.5-10 µM
Outline: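 HT-29 cells exposed to agent across concentrations, then TNF-α and Smac mimetic (TS) for 20 h. CellTiter-Glo viability, mean ± S.D. of three independent experiments.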

Rattus norvegicus = assay: Neuroprotective activity in middle cerebral artery occlusion-induced Sprague-Dawley rat model of ischemia-reperfusion injury assessed as reduction in cerebral infarct volume at 100 mg/kg by TTC staining based microscopic analysis relative to control; format: functional; set-up: scale not given: the % may be the effect or the level left
Outline: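 Rats: left MCA blocked by monofilament via internal carotid under chloral hydrate (300 mg/kg i.p.), 2 h occlusion, 24 h reperfusion. Groups sham, vehicle, compound 100 mg/kg, nimodipine 1 mg/kg given orally beforehand. Brains cut in 2 mm coronal slices, TTC-stained; unstained area as percent of whole brain area; n = 6.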

Mus musculus [2] = assay: Protection against TNFalpha-induced C57BL/6J mouse model of systemic inflammatory response syndrome assessed as reduction in IL1beta level at 20 mg/kg, ig administered via gavage 2 hrs prior to TNFalpha stimulation and measured after 6 hrs by ELISA; format: functional, organism-based; conditions: time 8.0 hrs
Outline: (§1)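 Female C57BL/6J mice, 6–8 weeks, fasted overnight, n=11 per group. Agent suspended in 0.5% CMC-Na, given by oral gavage 2 h before i.v. mTNF-α (250 µg/kg in PBS). z-VAD-fmk i.p. 200 µg 15 min before and 75 µg 1 h after. Serum IL-1β and IL-6 measured by ELISA at 6 h.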

[3] = molecular target: Heat shock protein HSP90 (Homo sapiens) (UniProt P07900+P08238); assay: Inhibition of HSP90 in TNFalpha/SM-164/Z-VAD-fmk (TSZ)-induced human HT-29 cells assessed as reduction in RIPK1 expression at 10 uM preincubated for 30 mins followed by TSZ stimulation and measured after 2 to 6 hrs by Western blot analysis; format: cell-based; conditions: time 2-6.5 hrs
Outline: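 HT-29 cells pretreated 30 min with agent (10 μM), then TSZ for the indicated times. Lysed in RIPA with protease and phosphatase inhibitors, BCA quantified. 30 μg protein run on SDS-PAGE and blotted to PVDF. Blocked in 5% BSA, primary antibodies 1:1000 overnight at 4 °C, secondary 1:8000 for 1 h at room temperature.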

HT-29 [4] = assay: Anti-necroptotic activity in human HT-29 cells assessed as inhibition of TNFalpha/SM-164/Z-VAD-fmk (TSZ)-induced necroptosis by measuring increase in cell viability at 10 uM measured after 12 hrs in presence of RIPK3 inhibitor SZM630 by celltiter-glo luminescent cell viability assay; format: functional, cell-based
Outline: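 HT-29 cells exposed to test agent combined with a second necroptosis inhibitor, then stimulated with TSZ for 12 h to assess synergy. Viability read by CellTiter-Glo luminescence.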

Mus musculus [5] = assay: Protection against TNFalpha-induced C57BL/6J mouse model of systemic inflammatory response syndrome assessed as reduction in IL6 level at 20 mg/kg, ig administered via gavage 2 hrs prior to TNFalpha stimulation and measured after 6 hrs by ELISA; format: functional, organism-based; conditions: time 8.0 hrs; outline: as §1

CC1(C)CC[C@]2(C(=O)n3cnc(-c4cccnc4)c3)CC[C@]3(C)[C@H](C(=O)C=C4[C@@]5(C)C=C(C#N)C(=O)C(C)(C)[C@@H]5CC[C@]43C)[C@@H]2C1
22.8%: Activity (Rattus norvegicus)
active: Activity (HT-29 [1]) | Activity (Mus musculus [2]) | inhibition [3] | inhibition (HT-29 [4]) | Activity (Mus musculus [5])
